# Measurements: ChEMBL document CHEMBL1125291, “New 8-(trifluoromethyl)-substituted quinolones. The benefits of the 8-fluoro group with reduced phototoxic risk” (1992)
# How the values were obtained:
# Enterobacter cloacae = assay: Minimum inhibitory concentration (MIC) against gram negative bacteria Enterobacter cloacae MA-2646.; type: functional
# Escherichia coli [1] = assay: In vivo efficacy in mouse protection test in Escherichia coli Vogel administered by subcutaneous injection.; type: functional; conditions: Escherichia coli, sc; read-out: PD50
# Procedure, shortened: (§1)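 Acute lethal systemic infections in female Charles River CD-1 mice. A single dose was given at challenge, orally by gavage or by subcutaneous injection. PD50 (median protective dose, mg/kg) was determined.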
# Mus musculus [2] = species on record: Mus musculus; assay: Number of mice which show positive phototoxic reaction in 5 mice; type: functional
# Mus musculus [3] = species on record: Mus musculus; assay: Dose required to induce phototoxic reaction in 50% of mice by probit method at different dosage forms.; type: functional
# Streptococcus pneumoniae [4] = assay: Minimum inhibitory concentration (MIC) against gram positive bacteria Streptococcus pneumoniae SV-1.; type: functional; conditions: Streptococcus pneumoniae; read-out: MIC
# Procedure, shortened: (§2)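 MICs were determined by standard broth microtitration against 11 Gram-positive and Gram-negative organisms, in µg/mL. Values come from duplicate or triplicate experiments and are accurate to ±50%.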
# Mus musculus [5] = assay: Maximum tolerance dose was measured for phototoxic skin reaction by po administration; type: functional
# Escherichia coli [6] = assay: Minimum inhibitory concentration (MIC) against gram negative bacteria Escherichia coli H-560.; type: functional; conditions: Escherichia coli; read-out: MIC; procedure, shortened: as §2
# [7] = Minimum inhibitory concentration (MIC) against gram negative bacteria Prot. rettgeri M-1771.; type: functional, Providencia rettgeri; conditions: Providencia rettgeri; read-out: MIC; procedure, shortened: as §2
# Mus musculus [8] = species on record: Mus musculus; assay: Dose which has no effect to induce phototoxic reaction in 50% of mice by probit method.; type: functional
# Pseudomonas aeruginosa [9] = assay: Minimum inhibitory concentration (MIC) against gram negative bacteria Pseudomonas aeruginosa UI-18.; type: functional; conditions: Pseudomonas aeruginosa; read-out: MIC; procedure, shortened: as §2
# Streptococcus pyogenes [10] = assay: Minimum inhibitory concentration (MIC) against gram positive bacteria Streptococcus pyogenes C-203.; type: functional; conditions: Streptococcus pyogenes; read-out: MIC; procedure, shortened: as §2
# Enterococcus faecalis = assay: Minimum inhibitory concentration (MIC) against gram positive bacteria Streptococcus faecalis MGH-2.; type: functional; conditions: Enterococcus faecalis; read-out: MIC; procedure, shortened: as §2
# Staphylococcus aureus [11] = assay: Minimum inhibitory concentration (MIC) against gram positive bacteria Staphylococcus aureus H-228.; type: functional; conditions: Staphylococcus aureus; read-out: MIC; procedure, shortened: as §2
# Escherichia coli [12] = assay: Minimum inhibitory concentration (MIC) against gram negative bacteria Escherichia coli Vogel.; type: functional; conditions: Escherichia coli; read-out: MIC; procedure, shortened: as §2
# Klebsiella pneumoniae = assay: Minimum inhibitory concentration (MIC) against gram negative bacteria Klebsiella pneumoniae MGH-2.; type: functional; conditions: Klebsiella pneumoniae; read-out: MIC; procedure, shortened: as §2
# Staphylococcus aureus [13] = assay: Minimum inhibitory concentration (MIC) against gram positive bacteria Staphylococcus aureus UC-76.; type: functional; conditions: Staphylococcus aureus; read-out: MIC; procedure, shortened: as §2
# Mus musculus [14] = species on record: Mus musculus; assay: Days of the first positive reaction in […] mice.; type: functional
# Procedure, shortened: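 Phototoxic skin reaction test in depilated female CD-1 mice. A single oral dose (gavage) or subcutaneous dose was given, followed 1 h later by 3 h of UVA exposure (320–400 nm). The regimen was repeated for up to 4 consecutive days, with initial doses of 30, 100 and 300 mg/kg. PTD50 was derived by the probit method. The first day of positive reaction and the no-effect dose were taken from the raw data.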
# Escherichia coli [15] = assay: In vivo efficacy in mouse protection test in Escherichia coli Vogel dose administered orally by gavage.; type: functional; conditions: Escherichia coli, po; read-out: PD50; procedure, shortened: as §1
# Streptococcus pneumoniae [16] = assay: In vivo efficacy (orally) against Streptococcus pneumoniae SV-1 in mouse protection test; type: functional; conditions: Streptococcus pneumoniae, po; read-out: PD50; procedure, shortened: as §1
# Streptococcus pneumoniae [17] = assay: In vivo efficacy (s.c.) against Streptococcus pneumoniae SV-1 in mouse protection test; type: functional; conditions: Streptococcus pneumoniae, sc; read-out: PD50; procedure, shortened: as §1
# Streptococcus pyogenes [18] = assay: In vivo efficacy (s.c.) against Streptococcus pyogenes C-203 in mouse protection test; type: functional; conditions: Streptococcus pyogenes, sc; read-out: PD50; procedure, shortened: as §1
# Streptococcus pyogenes [19] = assay: In vivo efficacy (orally) against Streptococcus pyogenes C-203 in mouse protection test; type: functional; conditions: Streptococcus pyogenes, po; read-out: PD50; procedure, shortened: as §1
# Pseudomonas aeruginosa [20] = assay: In vivo efficacy (orally) against Pseudomonas aeruginosa in mouse protection test; type: functional; conditions: Pseudomonas aeruginosa, po; read-out: PD50; procedure, shortened: as §1
# Pseudomonas aeruginosa [21] = assay: In vivo efficacy (s.c.) against Pseudomonas aeruginosa in mouse protection test; type: functional; conditions: Pseudomonas aeruginosa, sc; read-out: PD50; procedure, shortened: as §1
SMILES,MIC (Enterobacter cloacae),ED50 (Escherichia coli [1]),No. of pos rxns (Mus musculus [2]),PTD50 (Mus musculus [3]),MIC (Streptococcus pneumoniae [4]),MTD (Mus musculus [5]),MIC (Escherichia coli [6]),MIC [7],No effect dose (Mus musculus [8]),MIC (Pseudomonas aeruginosa [9]),MIC (Streptococcus pyogenes [10]),MIC (Enterococcus faecalis),MIC (Staphylococcus aureus [11]),MIC (Escherichia coli [12]),MIC (Klebsiella pneumoniae),MIC (Staphylococcus aureus [13]),Day of first positve reaction (Mus musculus [14]),ED50 (Escherichia coli [15]),ED50 (Streptococcus pneumoniae [16]),ED50 (Streptococcus pneumoniae [17]),further results
NC1CCN(c2c(F)cc3c(=O)c(C(=O)O)cn(C4CC4)c3c2C(F)(F)F)CC1,0.2 µg/mL,4.5 mg/kg,0,>100 mg/kg,0.2 µg/mL,100 mg/kg,0.2 µg/mL,0.8 µg/mL,100 mg/kg,3.1 µg/mL,0.1 µg/mL,0.2 µg/mL,0.1 µg/mL,0.2 µg/mL,0.4 µg/mL,0.05 µg/mL,0,12.5 mg/kg,,,
CC1(CN)CCN(c2cc3c(cc2F)c(=O)c(C(=O)O)cn3C2CC2)C1 (stereo not drawn),0.05 µg/mL,1.7 mg/kg,0,>100 mg/kg,0.003 µg/mL,100 mg/kg,0.025 µg/mL,0.4 µg/mL,100 mg/kg,1.6 µg/mL,0.003 µg/mL,0.05 µg/mL,0.1 µg/mL,0.025 µg/mL,0.2 µg/mL,0.013 µg/mL,0,26 mg/kg,12 mg/kg,0.45 mg/kg,
CC1(CN)CCN(c2c(F)cc3c(=O)c(C(=O)O)cn(C4CC4)c3c2F)C1 (stereo not drawn),0.013 µg/mL,3 mg/kg,5,<30 mg/kg,0.003 µg/mL,30 mg/kg,0.006 µg/mL,0.05 µg/mL,<30 mg/kg,0.4 µg/mL,0.003 µg/mL,0.006 µg/mL,0.013 µg/mL,0.013 µg/mL,0.025 µg/mL,,1,1.8 mg/kg,1.2 mg/kg,0.3 mg/kg,
C[C@@H]1CN(c2cc3c(cc2F)c(=O)c(C(=O)O)cn3C2CC2)CCN1,0.025 µg/mL,0.4 mg/kg,1,>100 mg/kg,0.2 µg/mL,100 mg/kg,0.025 µg/mL,0.1 µg/mL,100 mg/kg,0.4 µg/mL,0.2 µg/mL,0.4 µg/mL,0.4 µg/mL,0.025 µg/mL,0.05 µg/mL,0.1 µg/mL,0,1.2 mg/kg,,,ED50 (Streptococcus pyogenes [18]): 12 mg/kg; ED50 (Streptococcus pyogenes [19]): 39 mg/kg
C[C@@H]1CN(c2c(F)cc3c(=O)c(C(=O)O)cn(C4CC4)c3c2C(F)(F)F)CCN1,0.2 µg/mL,1.4 mg/kg,0,>100 mg/kg,0.8 µg/mL,100 mg/kg,0.05 µg/mL,0.8 µg/mL,100 mg/kg,3.1 µg/mL,0.8 µg/mL,0.8 µg/mL,0.4 µg/mL,0.1 µg/mL,0.4 µg/mL,0.2 µg/mL,0,1.6 mg/kg,,,ED50 (Streptococcus pyogenes [18]): 21 mg/kg; ED50 (Streptococcus pyogenes [19]): 23 mg/kg
CCNCC1CCN(c2cc3c(cc2F)c(=O)c(C(=O)O)cn3C2CC2)C1 (stereo not drawn),0.4 µg/mL,2.4 mg/kg,0,>100 mg/kg,0.2 µg/mL,100 mg/kg,0.05 µg/mL,0.8 µg/mL,100 mg/kg,1.6 µg/mL,0.05 µg/mL,0.2 µg/mL,0.4 µg/mL,0.2 µg/mL,0.2 µg/mL,0.013 µg/mL,0,35 mg/kg,,,ED50 (Streptococcus pyogenes [18]): 4.5 mg/kg; ED50 (Streptococcus pyogenes [19]): 46 mg/kg
CC1(CN)CCN(c2c(F)cc3c(=O)c(C(=O)O)cn(C4CC4)c3c2C(F)(F)F)C1 (stereo not drawn),0.2 µg/mL,3.1 mg/kg,0,>100 mg/kg,0.05 µg/mL,100 mg/kg,0.1 µg/mL,0.8 µg/mL,100 mg/kg,3.1 µg/mL,0.05 µg/mL,0.2 µg/mL,0.05 µg/mL,0.2 µg/mL,0.4 µg/mL,0.013 µg/mL,0,8.5 mg/kg,1.1 mg/kg,0.4 mg/kg,
CCn1cc(C(=O)O)c(=O)c2cc(F)c(N3CCN(C)CC3)cc21 [PEFLOXACIN],,2 mg/kg,2,265 mg/kg,0.8 µg/mL,300 mg/kg,0.1 µg/mL,0.05 µg/mL,>172 mg/kg,0.4 µg/mL,0.8 µg/mL,0.8 µg/mL,0.2 µg/mL,0.025 µg/mL,0.05 µg/mL,0.1 µg/mL,4,3 mg/kg,> 200 mg/kg,96 mg/kg,ED50 (Pseudomonas aeruginosa [20]): 38 mg/kg; ED50 (Streptococcus pyogenes [18]): 94 mg/kg; ED50 (Streptococcus pyogenes [19]): 110 mg/kg; ED50 (Pseudomonas aeruginosa [21]): 26 mg/kg
C[C@@H]1CN(c2c(F)cc3c(=O)c(C(=O)O)cn(C4CC4)c3c2F)CCN1,0.025 µg/mL,0.2 mg/kg,1,43 mg/kg,0.4 µg/mL,30 mg/kg,0.1 µg/mL,0.1 µg/mL,<30 mg/kg,0.4 µg/mL,0.2 µg/mL,0.4 µg/mL,0.2 µg/mL,0.025 µg/mL,0.025 µg/mL,0.1 µg/mL,4,0.7 mg/kg,,,ED50 (Streptococcus pyogenes [18]): 7.2 mg/kg; ED50 (Streptococcus pyogenes [19]): 14 mg/kg
NC1CCN(c2cc3c(cc2F)c(=O)c(C(=O)O)cn3C2CC2)CC1,0.4 µg/mL,3.8 mg/kg,0,>100 mg/kg,0.4 µg/mL,100 mg/kg,0.4 µg/mL,1.6 µg/mL,100 mg/kg,3.1 µg/mL,0.4 µg/mL,0.8 µg/mL,1.6 µg/mL,0.4 µg/mL,0.8 µg/mL,0.2 µg/mL,0,18 mg/kg,,,
NC1CCN(c2c(F)cc3c(=O)c(C(=O)O)cn(C4CC4)c3c2F)CC1,0.1 µg/mL,1.2 mg/kg,5,55 mg/kg,0.4 µg/mL,100 mg/kg,0.05 µg/mL,0.2 µg/mL,30 mg/kg,0.8 µg/mL,0.4 µg/mL,0.2 µg/mL,0.1 µg/mL,0.1 µg/mL,0.1 µg/mL,0.025 µg/mL,2,3.7 mg/kg,15 mg/kg,3.6 mg/kg,
